Measurements reported in ChEMBL document CHEMBL1255524, “Identification of 2,3,6-trisubstituted quinoxaline derivatives as a Wnt2/β-catenin pathway inhibitor in non-small-cell lung cancer cell lines” (Bioorg Med Chem Lett, 2010).
Activity calls are given as the source filed them. The rule behind the calls is not given here.

Tests used:
[1] = test system: A549; experiment: Reduction of beta-casein expression level in cytosolic fraction of human A549 cells expressing Wnt2 by Western blotting; assay type: functional, cell-based
[2] = molecular target: T1, Protein Wnt-2 (Homo sapiens) (UniProt P09544); experiment: Inhibition of Wnt2 signaling pathway in human A549 cells assessed as inhibition of beta-casein-mediated Tcf/Lef transcriptional activity after 24 hrs by dual luciferase reporter gene assay relative to control; assay type: cell-based; parameters: concentration or dose not given beside the values; details: concentration not given here
T1 sequence (whole entry): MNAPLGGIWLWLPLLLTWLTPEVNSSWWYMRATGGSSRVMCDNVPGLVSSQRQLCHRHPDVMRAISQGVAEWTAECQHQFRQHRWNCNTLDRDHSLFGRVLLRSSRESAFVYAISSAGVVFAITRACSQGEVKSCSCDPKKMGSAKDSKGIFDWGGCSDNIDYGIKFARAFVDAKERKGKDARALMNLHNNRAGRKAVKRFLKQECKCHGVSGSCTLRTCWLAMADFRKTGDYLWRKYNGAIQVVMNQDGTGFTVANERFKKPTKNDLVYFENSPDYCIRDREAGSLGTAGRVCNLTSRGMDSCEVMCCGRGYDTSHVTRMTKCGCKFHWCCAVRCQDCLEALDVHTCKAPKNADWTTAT
Summary of the method: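 A549/Wnt2 cells (4 × 10⁴) transiently co-transfected with 1 lg pSuperTopflash (eight Tcf sites upstream of firefly luciferase) or pSuperFopflash (mutated Tcf sites, negative control) plus 15 ng pRL-TK. Compounds applied at the proliferation IC₅₀, 37 °C, 24 h. Lysed; firefly and Renilla read by dual-luciferase. Firefly/Renilla ratio, triplicates, mean ± SEM, relative to untreated cells.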

[3] = Inhibition of […] signaling in human A549 cells assessed as inhibition of cell proliferation after 24 hrs by MTT assay; details: A549, 24 h
[4] = Inhibition of […] signaling in human H460 cells assessed as inhibition of cell proliferation after 24 hrs by MTT assay; assay type: cell-based
[5] = test system: A549; experiment: Reduction of beta-casein expression level in human A549 cells expressing Wnt2 by Western blotting; assay type: functional, cell-based
[6] = test system: A549; experiment: Reduction of beta-casein expression level in nuclear fraction of human A549 cells expressing Wnt2 by Western blotting; assay type: functional, cell-based
[7] = Inhibition of […] signaling in human A549 cells assessed as inhibition of cell proliferation at 15% of IC50 concentration after 24 to 48 hrs by MTT assay; assay type: cell-based
[8] = Inhibition of […] signaling in human A549 cells assessed as inhibition of cell proliferation at 30% of IC50 concentration after 24 to 48 hrs by MTT assay; assay type: cell-based
[9] = molecular target: T1, Protein Wnt-2 (Homo sapiens); experiment: Inhibition of Wnt2 signaling pathway in human H460 cells assessed as inhibition of beta-casein-mediated Tcf/Lef transcriptional activity IC50 concentration after 24 hrs by dual luciferase reporter gene assay relative to control; assay type: cell-based
Summary of the method: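 H460/Wnt2 cells transiently co-transfected with SuperTopflash and pRL-TK Renilla control. Compounds given at the A549 proliferation IC₅₀, 37 °C, 24 h. Dual firefly/Renilla luciferase read-out as normalized ratio, triplicates, mean ± SEM, versus untreated cells.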

[10] = Inhibition of […] signaling in human A549 cells assessed as inhibition of cell proliferation after 24 to 48 hrs by MTT assay; assay type: cell-based
Summary of the method: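 MTS proliferation assay in A549/Wnt2 cells. Cells seeded at 5 × 10³ per well and left about 24 h to attach. Compounds added at various concentrations; growth read at 24 and 48 h after treatment. MTS reagent for 30 min at 37 °C in CO₂, then absorbance at 490 nm.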

Row | Compound | Activity [1] | inhibition [2] [%] | IC50 [3] [nM] | inhibition [4] | Activity [5] | Activity [6] | inhibition [7] | inhibition [8] | inhibition [9] [%] | inhibition [10]
1 | CCN(CC)CCOc1nc2cc(NC(=O)N(C)Cc3ccc(F)cc3)ccc2nc1C#Cc1ccc(N(C)C)cc1 | Active | > 80 | 7900 | Active | Active | Active | Active | – | – | –
2 | COc1ccc(C#Cc2nc3cc(F)ccc3nc2OCCOCCN(C)C)cc1 | Active | > 80 | 2340 | Active | Active | Active | Active | Active | > 80 | –
3 | Cc1ccc(C#Cc2nc3ccccc3nc2OCCN2CCCC2)cc1 | Active | – | 1320 | Active | Active | Active | Active | – | – | –
4 | CN1CCC[C@H]1COc1nc2ccc(N)cc2nc1C#Cc1ccccc1 | Active | > 80 | 3800 | Active | Active | Active | Active | – | > 80 | –
5 | COc1nc2ccc(NC(=O)Nc3ccc(C(C)(C)C)cc3)cc2nc1NCCN1CCCCC1 | Active | 30 | 5010 | Active | Active | Active | Active | Active | – | –
6 | Cc1cccc(C#Cc2nc3ccccc3nc2OCCCN2CCCCC2)c1 | Active | 30 | 1610 | Active | Active | Active | Active | – | – | –
7 | CN(C)c1ccc(C#Cc2nc3cc(F)ccc3nc2OCCCN2CCCCC2)cc1 | Active | 30 | 3770 | Active | Active | Active | Active | – | – | –
8 | COc1c(C[C@@H](C)OC(=O)Oc2ccc(O)cc2)c2c3c(C[C@@H](C)OC(=O)c4ccccc4)c(OC)c(=O)c4c(O)cc(OC)c(c5c(OC)cc(O)c(c1=O)c52)c43 [CALPHOSTIN C] | – | – | 3200 | – | – | – | – | – | – | –
9 | Cc1ccc2nc(OCCC3CCCN3C)c(C#Cc3ccccc3)nc2c1 (stereo not given) | Active | 30 | 905 | Active | Active | Active | Active | – | – | Dose-dependent effect
10 | CN(C)CCOc1nc2ccccc2nc1C#Cc1ccccc1 | Active | 30 | 758 | Active | Active | Active | Active | – | – | –
11 | COc1cccc2nc(OCCN3CCCC3)c(C#Cc3ccccc3)nc12 | Active | – | 1890 | Active | Active | Active | Active | – | – | Dose-dependent effect
12 | Cc1ccc(C#Cc2nc3ccc(NC(=O)N4CCN(c5ccccn5)CC4)cc3nc2OCCN2CCCC2)cc1 | Active | 30 | 4760 | Active | Active | Active | Active | – | – | Dose-dependent effect
13 | CCN(CC)CCOc1nc2cc(NC(=O)c3ccc(C)cc3)ccc2nc1C#Cc1ccc(OC)cc1C | Active | – | 1780 | Active | Active | Active | Active | – | – | –
14 | COc1cccc(C#Cc2nc3ccc(NC(=O)c4ccc(F)cc4)cc3nc2OC2CCN(C)CC2)c1 | Active | – | 3540 | Active | Active | Active | Active | – | – | –
